{"data": "Assay results collected from several papers", "cell line": "MCF-10A", "read-out": "cell growth or viability", "note": "Protocols differ between the studies behind these lines."}
{"SMILES": "COc1cccc2c1C(=O)c1c(O)c3c(c(O)c1C2=O)C[C@@](O)(C(=O)CO)C[C@@H]3O[C@H]1C[C@H](N)[C@H](O)[C@H](C)O1", "test": "resazurin", "setting": "72 h", "IC50": "0.037 µM"}
{"SMILES": "CCCOc1cccc(-c2cnc3c(n2)CCCC3)c1", "setting": "48 h", "IC50": "> 50 µM"}
{"SMILES": "O=C(NC(=S)NCCNC(=S)NC(=O)c1ccc2ccccc2c1)c1ccc2ccccc2c1", "setting": "48 h", "IC50": "86.1 µM"}
{"SMILES": "C[C@H]1O[C@@H](n2cc(F)c(=O)[nH]c2=O)[C@H](O)[C@@H]1O", "test": "CCK-8", "setting": "48 h", "IC50": "8.51 µM"}
{"SMILES": "COc1ccc(-c2cnc3c(n2)CCCC3)cc1C#N", "setting": "48 h", "IC50": "> 50 µM"}
{"SMILES": "COc1cccc2c1C(=O)c1c(O)c3c(c(O)c1C2=O)C[C@@](O)(C(=O)CO)C[C@@H]3O[C@H]1C[C@H](N)[C@H](O)[C@H](C)O1", "setting": "48 h", "IC50": "2.17 µM"}
{"SMILES": "Cc1cc2ncc(-c3ccccc3)nc2cc1C", "setting": "48 h", "IC50": "> 50 µM"}
{"SMILES": "CC(C)[C@H](NC(=O)c1cc(Cl)ccc1OCCNC(=O)OC(C)(C)C)C(=O)Nc1ccc([N+](=O)[O-])cc1Cl", "test": "MTT", "setting": "72 h", "IC50": "> 60 µM"}
{"SMILES": "CCN(CC)CCNC(=O)c1c(C)[nH]c(/C=C2\\C(=O)Nc3ccc(F)cc32)c1C", "setting": "72 h", "IC50": "4.07 µM"}
{"SMILES": "CC(C)C(=O)Nc1ccc([N+](=O)[O-])c(C(F)(F)F)c1", "test": "CCK-8", "setting": "48 h", "IC50": "21.4 µM"}
{"SMILES": "O=C(/C=C/c1ccccc1)c1ccccc1", "test": "resazurin", "setting": "72 h", "IC50": "3.15 µM"}
{"SMILES": "CCCc1ccc(-c2cnc3c(n2)CCCC3)cc1", "setting": "48 h", "IC50": "> 50 µM"}
{"SMILES": "C[C@](C#N)(COc1cc(C#N)ccc1C(F)(F)F)NC(=O)c1ccc(SC(F)(F)F)cc1", "setting": "48 h", "IC50": "~32.8 µM"}
{"SMILES": "c1ccc2cc(-c3nnc(NC4CCCCC4)[nH]3)ccc2c1", "setting": "48 h", "IC50": "86.6 µM"}
